Source: ChEMBL document CHEMBL4715715, “Synthesis and biological evaluation of arylcinnamide linked combretastatin-A4 hybrids as tubulin polymerization inhibitors and apoptosis inducing agents” (Bioorg Med Chem Lett, 2016)

Assays:
[1] = test system: HeLa; experiment: Antiproliferative activity against human HeLa cells assessed as cell growth inhibition measured after 48 hrs by SRB assay; assay type: functional
Outline: (§1)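 Sulforhodamine B (SRB) cell-staining assay across a panel of human cancer lines. Growth inhibition is reported as GI50.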

[2] = test system: SK-OV-3; experiment: Antiproliferative activity against human SK-OV-3 cells assessed as cell growth inhibition measured after 48 hrs by SRB assay; assay type: functional; outline: as §1
[3] = test system: HOP-62; experiment: Antiproliferative activity against human HOP-62 cells assessed as cell growth inhibition measured after 48 hrs by SRB assay; assay type: functional; outline: as §1
[4] = test system: MCF7; experiment: Induction of apoptosis in human MCF7 cells assessed as early apoptotic cells at 100 nM measured after 48 hrs by annexinV-FITC/propidium iodide staining based flow cytometry (reference value: 4.4 %); assay type: functional
[5] = test system: MCF7; experiment: Induction of apoptosis in human MCF7 cells assessed as early apoptotic cell population at 100 nM measured after 48 hrs by Annexin V-FITC/PI staining based flow cytometry (reference value: 0.7 %)
[6] = test system: MCF7; experiment: Cell cycle arrest in human MCF7 cells assessed as accumulation at G2/M phase at 100 nM measured after 48 hrs by propidium iodide staining based flow cytometry (reference value: 8.44 %); assay type: functional
[7] = test system: MCF7; experiment: Cell cycle arrest in human MCF7 cells assessed as accumulation at G2/M phase at 50 nM measured after 48 hrs by propidium iodide staining based flow cytometry (reference value: 8.44 %); assay type: functional
Outline: (§2)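 MCF-7 cells were treated at 50 and 100 nM for 48 h. Cell-cycle phase distribution (sub-G1, G0/G1, S, G2/M %) was read by flow cytometry against untreated control.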

[8] = species: Sus scrofa; experiment: Inhibition of porcine brain tubulin polymerization at 3 uM measured after 1 hr in presence of GTP by fluorescence assay relative to control; assay type: tissue-based
Outline: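 Tubulin polymerization was followed by fluorescence (excitation 360 nm, emission 420 nm) for 1 h at 37 °C. Compounds were at 3 μM final, with and without compound. Values are mean ± SD of two experiments done in triplicate.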

[9] = test system: MCF7; experiment: Cell cycle arrest in human MCF7 cells assessed as accumulation at S phase at 50 nM measured after 48 hrs by propidium iodide staining based flow cytometry (reference value: 3.1 %); assay type: functional; outline: as §2
[10] = test system: MCF7; experiment: Induction of apoptosis in human MCF7 cells assessed as necrotic cells at 50 nM measured after 48 hrs by annexinV-FITC/propidium iodide staining based flow cytometry (reference value: 0.1 %); assay type: functional
Outline: (§3)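 MCF-7 cells were treated at 50 and 100 nM for 48 h. Annexin V-FITC/PI dual staining was read by flow cytometry. Cells were quadrant-gated as UL, UR, LL and LR, with untreated control alongside.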

[11] = test system: K562; experiment: Antiproliferative activity against human K562 cells assessed as cell growth inhibition measured after 48 hrs by SRB assay; assay type: functional; outline: as §1
[12] = test system: MCF7; experiment: Induction of apoptosis in human MCF7 cells assessed as late apoptotic cells at 100 nM measured after 48 hrs by annexinV-FITC/propidium iodide staining based flow cytometry (reference value: 0.6 %)
[13] = test system: MCF7; experiment: Cell cycle arrest in human MCF7 cells assessed as accumulation at G0/G1 phase at 50 nM measured after 48 hrs by propidium iodide staining based flow cytometry (reference value: 85.3 %); assay type: functional; outline: as §2
[14] = test system: MCF7; experiment: Induction of apoptosis in human MCF7 cells assessed as live cells at 50 nM measured after 48 hrs by annexinV-FITC/propidium iodide staining based flow cytometry (reference value: 95 %)
[15] = test system: MCF7; experiment: Induction of apoptosis in human MCF7 cells assessed as activation of caspase 9 at 100 nM measured after 48 hrs by fluorescence assay relative to control; assay type: functional
Outline: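 MCF-7 breast cancer cells treated at 100 nM for 48 h. Caspase-9 activity compared with untreated control. Mean ± SD of two experiments each run in triplicate.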

[16] = test system: MCF7; experiment: Induction of apoptosis in human MCF7 cells assessed as early apoptotic cells at 50 nM measured after 48 hrs by annexinV-FITC/propidium iodide staining based flow cytometry (reference value: 4.4 %); assay type: functional; outline: as §3
[17] = test system: MCF7; experiment: Cell cycle arrest in human MCF7 cells assessed as accumulation at S phase at 100 nM measured after 48 hrs by propidium iodide staining based flow cytometry (reference value: 3.1 %); assay type: functional
[18] = test system: MCF7; experiment: Cell cycle arrest in human MCF7 cells assessed as accumulation at G0/G1 phase at 100 nM measured after 48 hrs by propidium iodide staining based flow cytometry (reference value: 85.3 %); assay type: functional
[19] = test system: MCF7; experiment: Induction of apoptosis in human MCF7 cells assessed as necrotic cells at 100 nM measured after 48 hrs by annexinV-FITC/propidium iodide staining based flow cytometry (reference value: 0.1 %); assay type: functional
[20] = Inhibition of porcine brain tubulin polymerization measured after 1 hr in presence of GTP by fluorescence assay; assay type: tissue-based, Sus scrofa
Outline: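 Tubulin assembly followed by the rise in fluorescence (ex 360 nm, em 420 nm) over 1 h at 37 °C. Compounds tested at a final 3 μM with a reference control. IC50 defined as the concentration inhibiting 50% of tubulin assembly. Mean ± SD of two experiments in triplicate.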

[21] = test system: MCF7; experiment: Cell cycle arrest in human MCF7 cells assessed as accumulation at sub-G1 phase at 100 nM measured after 48 hrs by propidium iodide staining based flow cytometry (reference value: 2.4 %); assay type: functional
[22] = test system: MCF7; experiment: Induction of apoptosis in human MCF7 cells assessed as late apoptotic cells at 50 nM measured after 48 hrs by annexinV-FITC/propidium iodide staining based flow cytometry (reference value: 0.6 %)
[23] = test system: MCF7; experiment: Induction of apoptosis in human MCF7 cells assessed as live cells at 100 nM measured after 48 hrs by annexinV-FITC/propidium iodide staining based flow cytometry (reference value: 95 %)
[24] = test system: MCF7; experiment: Antiproliferative activity against human MCF7 cells assessed as cell growth inhibition measured after 48 hrs by SRB assay; assay type: functional; outline: as §1
[25] = test system: MIA PaCa-2; experiment: Antiproliferative activity against human MIA Paca-2 cells assessed as cell growth inhibition measured after 48 hrs by SRB assay; assay type: functional; outline: as §1
[26] = test system: COLO 205; experiment: Antiproliferative activity against human COLO 205 cells assessed as cell growth inhibition measured after 48 hrs by SRB assay; assay type: functional; outline: as §1
[27] = test system: MCF7; experiment: Cell cycle arrest in human MCF7 cells assessed as accumulation at sub-G1 phase at 50 nM measured after 48 hrs by propidium iodide staining based flow cytometry (reference value: 2.4 %); assay type: functional; outline: as §2
[28] = test system: MCF7; experiment: Induction of apoptosis in human MCF7 cells assessed as early apoptotic cell population at 50 nM measured after 48 hrs by Annexin V-FITC/PI staining based flow cytometry (reference value: 0.7 %)
[29] = test system: MCF7; experiment: Induction of apoptosis in human MCF7 cells assessed as late apoptotic cell population at 100 nM measured after 48 hrs by Annexin V-FITC/PI staining based flow cytometry (reference value: 1 %)
[30] = test system: MCF7; experiment: Induction of apoptosis in human MCF7 cells assessed as late apoptotic cell population at 50 nM measured after 48 hrs by Annexin V-FITC/PI staining based flow cytometry (reference value: 1 %)
[31] = test system: DU-145; experiment: Antiproliferative activity against human DU-145 cells assessed as cell growth inhibition measured after 48 hrs by SRB assay; assay type: functional; outline: as §1

Compound | GI50 [1] [nM] | GI50 [2] [nM] | GI50 [3] [nM] | Activity [4] [%] | Activity [5] [%] | Activity [6] [%] | Activity [7] [%] | inhibition [8] [%] | Activity [9] [%] | Activity [10] [%] | GI50 [11] [nM] | late apoptotic cells [12] [%] | Activity [13] [%] | live cells [14] [%] | fold change (FC) [15] | Activity [16] [%] | Activity [17] [%] | Activity [18] [%] | Activity [19] [%] | IC50 [20] [nM] | further results
COc1ccc(/C=C\c2cc(OC)c(OC)c(OC)c2)c(NC(=O)/C=C/c2ccc(F)c(F)c2)c1O | 29200 | 29800 | 43600 | 31.4 | 6.2 | 66.13 | 23.58 | 73.7 | 1.46 | 1.1 | 99 | 4.7 | 70.02 | 86.4 | 2 | 10.5 | 0.52 | 27.47 | 0.7 | 1050 | Activity [21]: 3.07%; late apoptotic cells [22]: 2%; live cells [23]: 63.1%; GI50 [24]: 31 nM; GI50 [25]: 74000 nM; GI50 [26]: 74900 nM; Activity [27]: 2.99%; Activity [28]: 6.5%; Activity [29]: 26%; Activity [30]: 22.8%; GI50 [31]: 45 nM
COc1ccc(/C=C/C(=O)Nc2c(/C=C\c3cc(OC)c(OC)c(OC)c3)ccc(OC)c2O)cc1OC | 7500 | 99 | 90 | 14.8 | 7.2 | 64.29 | 15.25 | 69.2 | 2.86 | 0.9 | 94 | 2.3 | 78.55 | 89 | 2 | 8.4 | 0.35 | 28.16 | 0.7 | 1970 | Activity [21]: 3.65%; late apoptotic cells [22]: 1.8%; live cells [23]: 82.2%; GI50 [24]: 56 nM; GI50 [25]: 29900 nM; GI50 [26]: 99 nM; Activity [27]: 2.56%; Activity [28]: 0.8%; Activity [29]: 22.5%; Activity [30]: 12%; GI50 [31]: 60 nM
